Assay results published in ChEMBL document CHEMBL1149761, “New triazole and triazolothiadiazine derivatives as possible antimicrobial agents” (2008).
Values after ≈ are worked out from the molar mass of the structure shown.

Columns and labels:
Micrococcus luteus = assay: Antibacterial activity against Micrococcus luteus NRLL B-4375 by microdilution broth susceptibility assay; format: functional
Bacillus cereus = assay: Antibacterial activity against Bacillus cereus NRRL B-3711 by microdilution broth susceptibility assay; format: functional
Proteus vulgaris = assay: Antibacterial activity against Proteus vulgaris NRRL B-123 by microdilution broth susceptibility assay; format: functional
Salmonella typhimurium = assay: Antibacterial activity against Salmonella Typhimurium NRRL B-4420 by microdilution broth susceptibility assay; format: functional, Salmonella enterica subsp. enterica serovar Typhimurium; conditions: Salmonella enterica
Staphylococcus aureus = assay: Antibacterial activity against Staphylococcus aureus NRRL B-767 by microdilution broth susceptibility assay; format: functional
Escherichia coli = assay: Antibacterial activity against Escherichia coli NRRL B-3704 by microdilution broth susceptibility assay; format: functional
Candida albicans = assay: Antifungal activity against Candida albicans isolate by broth dilution antifungal susceptibility test; format: functional
Procedure, shortened: (§1)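 Clinical Candida isolates obtained from Osmangazi University, Faculty of Medicine. Tested by the microbroth dilution method alongside bacterial strains.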

Nakaseomyces glabratus = assay: Antifungal activity against Candida glabrata isolate by broth dilution antifungal susceptibility test; format: functional; procedure, shortened: as §1

## c1ccc(C2=Nn3c(Cc4c[nH]c5ccccc45)nnc3SC2)cc1
Micrococcus luteus
  MIC: 62.5 µg/mL (≈ 181 µM)
Bacillus cereus
  MIC: 125 µg/mL (≈ 362 µM)
Proteus vulgaris
  MIC: 62.5 µg/mL (≈ 181 µM)
Salmonella typhimurium
  MIC: 62.5 µg/mL (≈ 181 µM)
Staphylococcus aureus
  MIC: 62.5 µg/mL (≈ 181 µM)
Escherichia coli
  MIC: 250 µg/mL (≈ 724 µM)
Candida albicans
  MIC: 125 µg/mL (≈ 362 µM)
Nakaseomyces glabratus
  MIC: 125 µg/mL (≈ 362 µM)

## Clc1ccc(C2=Nn3c(Cc4c[nH]c5ccccc45)nnc3SC2)cc1
Micrococcus luteus
  MIC: 62.5 µg/mL (≈ 165 µM)
Bacillus cereus
  MIC: 125 µg/mL (≈ 329 µM)
Proteus vulgaris
  MIC: 250 µg/mL (≈ 658 µM)
Salmonella typhimurium
  MIC: 125 µg/mL (≈ 329 µM)
Staphylococcus aureus
  MIC: 125 µg/mL (≈ 329 µM)
Escherichia coli
  MIC: 125 µg/mL (≈ 329 µM)
Candida albicans
  MIC: 125 µg/mL (≈ 329 µM)
Nakaseomyces glabratus
  MIC: 250 µg/mL (≈ 658 µM)

## CN(C)c1ccc(C2=Nn3c(Cc4c[nH]c5ccccc45)nnc3SC2)cc1
Micrococcus luteus
  MIC: 62.5 µg/mL (≈ 161 µM)
Bacillus cereus
  MIC: 125 µg/mL (≈ 322 µM)
Proteus vulgaris
  MIC: 125 µg/mL (≈ 322 µM)
Salmonella typhimurium
  MIC: 12.5 µg/mL (≈ 32.2 µM)
Staphylococcus aureus
  MIC: 250 µg/mL (≈ 644 µM)
Escherichia coli
  MIC: 125 µg/mL (≈ 322 µM)
Candida albicans
  MIC: 125 µg/mL (≈ 322 µM)
Nakaseomyces glabratus
  MIC: 250 µg/mL (≈ 644 µM)

## O=C(N[C@H](CO)[C@H](O)c1ccc([N+](=O)[O-])cc1)C(Cl)Cl [CHLORAMPHENICOL]
Micrococcus luteus
  MIC: 1.95 µg/mL (≈ 6.03 µM)
Bacillus cereus
  MIC: 125 µg/mL (≈ 387 µM)
Proteus vulgaris
  MIC: 0.97 µg/mL (≈ 3 µM)
Salmonella typhimurium
  MIC: 0.97 µg/mL (≈ 3 µM)
Staphylococcus aureus
  MIC: 62.5 µg/mL (≈ 193 µM)
Escherichia coli
  MIC: 62.5 µg/mL (≈ 193 µM)

## CN(C)c1ccc(/C=N/n2c(Cc3c[nH]c4ccccc34)n[nH]c2=S)cc1
Micrococcus luteus
  MIC: 125 µg/mL (≈ 332 µM)
Bacillus cereus
  MIC: 125 µg/mL (≈ 332 µM)
Proteus vulgaris
  MIC: 125 µg/mL (≈ 332 µM)
Salmonella typhimurium
  MIC: 62.5 µg/mL (≈ 166 µM)
Staphylococcus aureus
  MIC: 250 µg/mL (≈ 664 µM)
Escherichia coli
  MIC: 125 µg/mL (≈ 332 µM)
Candida albicans
  MIC: 250 µg/mL (≈ 664 µM)
Nakaseomyces glabratus
  MIC: 250 µg/mL (≈ 664 µM)

## CC(=O)N1CCN(c2ccc(OCC3COC(Cn4ccnc4)(c4ccc(Cl)cc4Cl)O3)cc2)CC1 (stereo not drawn) [KETOCONAZOLE]
Candida albicans
  MIC: 62.5 µg/mL (≈ 118 µM)
Nakaseomyces glabratus
  MIC: 62.5 µg/mL (≈ 118 µM)

## O=[N+]([O-])c1ccc(/C=N/n2c(Cc3c[nH]c4ccccc34)n[nH]c2=S)cc1
Micrococcus luteus
  MIC: 125 µg/mL (≈ 330 µM)
Bacillus cereus
  MIC: 250 µg/mL (≈ 661 µM)
Proteus vulgaris
  MIC: 125 µg/mL (≈ 330 µM)
Salmonella typhimurium
  MIC: 125 µg/mL (≈ 330 µM)
Staphylococcus aureus
  MIC: 250 µg/mL (≈ 661 µM)
Escherichia coli
  MIC: 125 µg/mL (≈ 330 µM)
Candida albicans
  MIC: 125 µg/mL (≈ 330 µM)
Nakaseomyces glabratus
  MIC: 125 µg/mL (≈ 330 µM)

## S=c1[nH]nc(Cc2c[nH]c3ccccc23)n1/N=C/c1ccc(Cl)cc1
Micrococcus luteus
  MIC: 62.5 µg/mL (≈ 170 µM)
Bacillus cereus
  MIC: 250 µg/mL (≈ 680 µM)
Proteus vulgaris
  MIC: 125 µg/mL (≈ 340 µM)
Salmonella typhimurium
  MIC: 62.5 µg/mL (≈ 170 µM)
Staphylococcus aureus
  MIC: 125 µg/mL (≈ 340 µM)
Escherichia coli
  MIC: 125 µg/mL (≈ 340 µM)
Candida albicans
  MIC: 125 µg/mL (≈ 340 µM)
Nakaseomyces glabratus
  MIC: 250 µg/mL (≈ 680 µM)

## Cc1ccc(/C=N/n2c(Cc3c[nH]c4ccccc34)n[nH]c2=S)cc1
Micrococcus luteus
  MIC: 62.5 µg/mL (≈ 180 µM)
Bacillus cereus
  MIC: 125 µg/mL (≈ 360 µM)
Proteus vulgaris
  MIC: 62.5 µg/mL (≈ 180 µM)
Salmonella typhimurium
  MIC: 125 µg/mL (≈ 360 µM)
Staphylococcus aureus
  MIC: 125 µg/mL (≈ 360 µM)
Escherichia coli
  MIC: 250 µg/mL (≈ 720 µM)
Candida albicans
  MIC: 250 µg/mL (≈ 720 µM)
Nakaseomyces glabratus
  MIC: 125 µg/mL (≈ 360 µM)

## S=c1[nH]nc(Cc2c[nH]c3ccccc23)n1/N=C/c1ccccc1
Micrococcus luteus
  MIC: 250 µg/mL (≈ 750 µM)
Bacillus cereus
  MIC: 250 µg/mL (≈ 750 µM)
Proteus vulgaris
  MIC: 62.5 µg/mL (≈ 187 µM)
Salmonella typhimurium
  MIC: 62.5 µg/mL (≈ 187 µM)
Staphylococcus aureus
  MIC: 125 µg/mL (≈ 375 µM)
Escherichia coli
  MIC: 125 µg/mL (≈ 375 µM)
Candida albicans
  MIC: 125 µg/mL (≈ 375 µM)
Nakaseomyces glabratus
  MIC: 125 µg/mL (≈ 375 µM)

## O=[N+]([O-])c1ccc(C2=Nn3c(Cc4c[nH]c5ccccc45)nnc3SC2)cc1
Micrococcus luteus
  MIC: 125 µg/mL (≈ 320 µM)
Bacillus cereus
  MIC: 250 µg/mL (≈ 640 µM)
Proteus vulgaris
  MIC: 125 µg/mL (≈ 320 µM)
Salmonella typhimurium
  MIC: 250 µg/mL (≈ 640 µM)
Staphylococcus aureus
  MIC: 125 µg/mL (≈ 320 µM)
Escherichia coli
  MIC: 125 µg/mL (≈ 320 µM)
Candida albicans
  MIC: 125 µg/mL (≈ 320 µM)
Nakaseomyces glabratus
  MIC: 125 µg/mL (≈ 320 µM)

## Cc1ccc(C2=Nn3c(Cc4c[nH]c5ccccc45)nnc3SC2)cc1
Micrococcus luteus
  MIC: 62.5 µg/mL (≈ 174 µM)
Bacillus cereus
  MIC: 250 µg/mL (≈ 695 µM)
Proteus vulgaris
  MIC: 125 µg/mL (≈ 348 µM)
Salmonella typhimurium
  MIC: 62.5 µg/mL (≈ 174 µM)
Staphylococcus aureus
  MIC: 125 µg/mL (≈ 348 µM)
Escherichia coli
  MIC: 125 µg/mL (≈ 348 µM)
Candida albicans
  MIC: 250 µg/mL (≈ 695 µM)
Nakaseomyces glabratus
  MIC: 62.5 µg/mL (≈ 174 µM)
